From ChEMBL document CHEMBL1135826, “Antimicrobial peptides: synthesis and antibacterial activity of linear and cyclic drosocin and apidaecin 1b analogues” (2002)
≈ marks a conversion by molar mass, not a printed value. Where a SMILES comes first, the peptide text is derived from it. The star is where a group is joined. X2 = CC(=O)N[C@@H]1[C@@H](O)[C@H](O)[C@@H](CO)O[C@@H]1*; βGal = OC[C@H]1O[C@@H](*)[C@H](O)[C@@H](O)[C@H]1O; X1 = OC[C@H]1O[C@H](*)[C@H](O)[C@@H](O)[C@H]1O

How the values were obtained:
[1] = system: Acinetobacter baumannii; assay: Minimum inhibitory concentration (lowest peptide concentration) required to prevent visible bacterial growth after 18 hr of incubation at 37 C in Mueller-Hinton broth against Acinetobacter baumannii 118A; assay type: functional
How it was run: (§1)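 Broth microdilution susceptibility test per NCCLS guidelines, in Mueller–Hinton broth with about 1.5–2.0 × 10^5 CFU/mL inoculum. Plates were incubated 18 h at 37 °C. MIC was taken as the lowest peptide concentration with no visible growth. Strains were ATCC strains or clinical isolates; E. coli O18:K1:H7 Bort is an encapsulated isolate from neonatal spinal fluid, and the S. aureus isolate is MRSA.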

[2] = system: Escherichia coli; assay: Minimum inhibitory concentration (lowest peptide concentration) required to prevent visible bacterial growth after 18 hr of incubation at 37 C in Mueller-Hinton broth against Escherichia coli D22; assay type: functional; how it was run: as §1
[3] = system: Escherichia coli; assay: Minimum inhibitory concentration (lowest peptide concentration) required to prevent visible bacterial growth after 18 hr of incubation at 37 C in Mueller-Hinton broth against Escherichia coli ATCC 25922; assay type: functional; conditions: ATCC 25922, 18 h; how it was run: as §1
[4] = system: Staphylococcus epidermidis; assay: Minimum inhibitory concentration (lowest peptide concentration) required to prevent visible bacterial growth after 18 hr of incubation at 37 C in Mueller-Hinton broth against Staphylococcus epidermidis 4; assay type: functional; how it was run: as §1
[5] = system: Escherichia coli; assay: Minimum inhibitory concentration (lowest peptide concentration) required to prevent visible bacterial growth after 18 hr of incubation at 37 C in Mueller-Hinton broth against Escherichia coli ML-35; assay type: functional; how it was run: as §1
[6] = system: Pseudomonas aeruginosa; assay: Minimum inhibitory concentration (lowest peptide concentration) required to prevent visible bacterial growth after 18 hr of incubation at 37 C in Mueller-Hinton broth against Pseudomonas aeruginosa ATCC 27853; assay type: functional; conditions: ATCC 27853, 18 h; how it was run: as §1
[7] = system: Klebsiella pneumoniae; assay: Minimum inhibitory concentration (lowest peptide concentration) required to prevent visible bacterial growth after 18 hr of incubation at 37 C in Mueller-Hinton broth against Klebsiella pneumoniae 79; assay type: functional; how it was run: as §1
[8] = system: Escherichia coli; assay: Minimum inhibitory concentration (lowest peptide concentration) required to prevent visible bacterial growth after 18 hr of incubation at 37 C in Mueller-Hinton broth against Escherichia coli O18:K1:H7; assay type: functional; how it was run: as §1
[9] = system: Klebsiella pneumoniae; assay: Minimum inhibitory concentration (lowest peptide concentration) required to prevent visible bacterial growth after 18 hr of incubation at 37 C in Mueller-Hinton broth against Klebsiella pneumoniae 22; assay type: functional; how it was run: as §1
[10] = system: Escherichia coli; assay: Minimum inhibitory concentration (lowest peptide concentration) required to prevent visible bacterial growth after 18 hr of incubation at 37 C in Mueller-Hinton broth against Escherichia coli D21; assay type: functional; how it was run: as §1
[11] = system: Salmonella typhimurium; assay: Minimum inhibitory concentration (lowest peptide concentration) required to prevent visible bacterial growth after 18 hr of incubation at 37 C in Mueller-Hinton broth against Salmonella Typhimurium ATCC 14028; assay type: functional, Salmonella enterica subsp. enterica serovar Typhimurium; conditions: Salmonella enterica; how it was run: as §1
[12] = system: Staphylococcus aureus; assay: Minimum inhibitory concentration (lowest peptide concentration) required to prevent visible bacterial growth after 18 hr of incubation at 37 C in Mueller-Hinton broth against Staphylococcus aureus G; assay type: functional; how it was run: as §1
[13] = system: Salmonella enteritidis; assay: Minimum inhibitory concentration (lowest peptide concentration) required to prevent visible bacterial growth after 18 h of incubation at 37 C in Mueller-Hinton broth against […]; assay type: functional, Salmonella enterica subsp. enterica serovar Enteritidis; conditions: Salmonella enterica; how it was run: as §1
[14] = system: Salmonella enteritidis; assay: Minimum inhibitory concentration (lowest peptide concentration) required to prevent visible bacterial growth after 18 hr of incubation at 37 C in Mueller-Hinton broth against Salmonella enteritidis D5; conditions: Salmonella enterica

Row | Compound | MIC [1] | MIC [2] | MIC [3] | MIC [4] | MIC [5] | MIC [6] | MIC [7] | MIC [8] | MIC [9] | MIC [10] | MIC [11] | MIC [12] | MIC [13] | MIC [14]
1 | H-GKPRPYSPRPTSHPRPIRV-OH [DROSOCIN] | > 128 µM | > 64 µM | 4 µM | > 64 µM | 2 µM | > 128 µM | 64 µM | 8 µM | 128 µM | > 128 µM | 32 µM | > 64 µM | 8 µM | 16 µM
2 | CC[C@H](C)[C@H](NC(=O)[C@H](Cc1ccc(O)cc1)NC(=O)[C@@H](NC(=O)[C@@H]1CCCN1C(=O)[C@H](CCCN=C(N)N)NC(=O)[C@H](CC(N)=O)NC(=O)[C@H](CC(N)=O)NC(=O)CN)C(C)C)C(=O)N1CCC[C@H]1C(=O)N[C@@H](CCC(N)=O)C(=O)N1CCC[C@H]1C(=O)N[C@@H](CCCN=C(N)N)C(=O)N1CCC[C@H]1C(=O)N[C@H](C(=O)N1CCC[C@H]1C(=O)N[C@@H](Cc1c[nH]cn1)C(=O)N1CCC[C@H]1C(=O)N[C@@H](CCCN=C(N)N)C(=O)N[C@@H](CC(C)C)C(=O)O)[C@@H](C)O[C@H]1O[C@H](CO)[C@@H](O)[C@H](O)[C@H]1NC(C)=O (H-GNNRPVYIPQPRPT(X2)PHPRL-OH) | > 128 µM | 32 µM (≈ 77.2 µg/mL) | 32 µM (≈ 77.2 µg/mL) | > 64 µM | 32 µM (≈ 77.2 µg/mL) | > 128 µM | > 128 µM | 64 µM (≈ 154 µg/mL) | > 128 µM | > 64 µM | 64 µM (≈ 154 µg/mL) | > 64 µM | > 64 µM | 64 µM (≈ 154 µg/mL)
3 | CC[C@H](C)[C@H](NC(=O)[C@@H]1CCCN1C(=O)[C@H](CCCN=C(N)N)NC(=O)[C@@H]1CCCN1C(=O)[C@H](Cc1c[nH]cn1)NC(=O)[C@H](CO)NC(=O)[C@@H](NC(=O)[C@@H]1CCCN1C(=O)[C@H](CCCN=C(N)N)NC(=O)[C@@H]1CCCN1C(=O)[C@H](CO)NC(=O)[C@H](Cc1ccc(O)cc1)NC(=O)[C@@H]1CCCN1C(=O)[C@H](CCCN=C(N)N)NC(=O)[C@@H]1CCCN1C(=O)[C@H](CCCCN)NC(=O)CN)[C@@H](C)O[C@H]1O[C@H](CO)[C@H](O)[C@H](O)[C@H]1O)C(=O)N[C@@H](CCCN=C(N)N)C(=O)N[C@H](C(=O)O)C(C)C (H-GKPRPYSPRPT(X1)SHPRPIRV-OH) | > 128 µM | 2 µM (≈ 4.72 µg/mL) | 2 µM (≈ 4.72 µg/mL) | > 64 µM | 2 µM (≈ 4.72 µg/mL) | > 128 µM | 32 µM (≈ 75.5 µg/mL) | 2 µM (≈ 4.72 µg/mL) | 32 µM (≈ 75.5 µg/mL) | > 64 µM | 8 µM (≈ 18.9 µg/mL) | > 64 µM | 4 µM (≈ 9.44 µg/mL) | 2 µM (≈ 4.72 µg/mL)

Other lines, results leading:

Row | MIC [1] | MIC [2] | MIC [3] | MIC [4] | MIC [5] | MIC [6] | MIC [7] | MIC [8] | MIC [9] | MIC [10] | MIC [11] | MIC [12] | MIC [13] | MIC [14] | Compound
4 | > 128 µM | 2 µM (≈ 4.72 µg/mL) | 4 µM (≈ 9.44 µg/mL) | > 64 µM | 1 µM (≈ 2.36 µg/mL) | > 128 µM | 8 µM (≈ 18.9 µg/mL) | 2 µM (≈ 4.72 µg/mL) | 16 µM (≈ 37.8 µg/mL) | > 64 µM | 8 µM (≈ 18.9 µg/mL) | > 64 µM | 4 µM (≈ 9.44 µg/mL) | 4 µM (≈ 9.44 µg/mL) | CC[C@H](C)[C@H](NC(=O)[C@@H]1CCCN1C(=O)[C@H](CCCN=C(N)N)NC(=O)[C@@H]1CCCN1C(=O)[C@H](Cc1c[nH]cn1)NC(=O)[C@H](CO)NC(=O)[C@@H](NC(=O)[C@@H]1CCCN1C(=O)[C@H](CCCN=C(N)N)NC(=O)[C@@H]1CCCN1C(=O)[C@H](CO)NC(=O)[C@H](Cc1ccc(O)cc1)NC(=O)[C@@H]1CCCN1C(=O)[C@H](CCCN=C(N)N)NC(=O)[C@@H]1CCCN1C(=O)[C@H](CCCCN)NC(=O)CN)[C@@H](C)O[C@@H]1O[C@H](CO)[C@H](O)[C@H](O)[C@H]1O)C(=O)N[C@@H](CCCN=C(N)N)C(=O)N[C@H](C(=O)O)C(C)C (H-GKPRPYSPRPT(βGal)SHPRPIRV-OH)
5 | > 64 µM | 64 µM (≈ 140 µg/mL) | > 128 µM | > 64 µM | > 128 µM | > 128 µM | > 128 µM | > 128 µM | > 128 µM | > 64 µM | > 128 µM | > 64 µM | > 128 µM | > 128 µM | CC[C@H](C)[C@@H]1NC(=O)[C@@H]2CCCN2C(=O)[C@H](CCCN=C(N)N)NC(=O)[C@@H]2CCCN2C(=O)[C@H](Cc2c[nH]cn2)NC(=O)[C@H](CO)NC(=O)[C@H]([C@@H](C)O)NC(=O)[C@@H]2CCCN2C(=O)[C@H](CCCN=C(N)N)NC(=O)[C@@H]2CCCN2C(=O)[C@H](CO)NC(=O)[C@H](Cc2ccc(O)cc2)NC(=O)[C@@H]2CCCN2C(=O)[C@H](CCCN=C(N)N)NC(=O)[C@@H]2CCCN2C(=O)[C@H](CCCCN)NC(=O)CNC(=O)[C@H](C(C)C)NC(=O)[C@H](CCCN=C(N)N)NC1=O (HELM PEPTIDE1{G.K.P.R.P.Y.S.P.R.P.T.S.H.P.R.P.I.R.V}$PEPTIDE1,PEPTIDE1,1:R1-19:R2$$$V2.0)
